Screening data (PubChem BioAssay)
DENV2 CPE = inhibitors of DENV2 cytopathic effect; DENV2-infected cells, cytopathic effect rescue, plate reader; CPE inhibition, % at 9.99 µM; actives 1.7% (n = 350,000); in the data active means CPE inhibition above about 20%, passing the limit was not always enough; tested in BHK-21 cells
Xi reactivation = reactivates the inactive X chromosome in mouse fibroblasts; AID 743238; actives 0.055% (n = 360,000); XiGFP mouse fibroblasts, % GFP-positive cells imaging, 3 d; cells co-treated with 5-aza-dC sensitizer; scaled so ellipticine positive control = 100%; activation, % at 7.58 µM;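 active means mean normalized replicate activation at least 10% and every replicate at or above 10%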
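Assay system: SV40-immortalized XiGFP fibroblast cells, line 68-5-11; buffer or medium: DMEM plus 5-aza-dC sensitizer; compound: one concentration, pinned; timing: compounds 3 days, fix/stain 15 min at room temperature; benchmarks: positive control ellipticine, 6 µM final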
Cneo AK release = causes C. neoformans cell lysis; adenylate kinase release luminescence, 4 h; normalised: neutral wells 0, clomiphene wells 100; lysis activity, % at 15 µM; actives 0.2% (n = 360,000);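 active means mean lysis activity across replicates of at least 80%, whatever share of replicates individually reach that level; inactive means mean lysis activity below 80%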
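Assay system: log-phase C. neoformans yeast / Quantity: yeast cell density of 5 × 10^6 cells/mL / Medium: fresh YPD growth medium / Compound: single dose / Timing: static 4 h at 37 °C with compound, 1 h detection / Measured by: adenylate kinase release luminescence / Read-out: lysis from increased AK signal / Benchmarks: Clomiphene as positive lysis control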
C2C12 statin = suppression of simvastatin myotoxicity; C2C12 myotubes + simvastatin, ATP luminescence, 48 h; scaled: DMSO 0, geranylgeraniol control 100; rescue of ATP level, % at 7.49 µM; actives 0.78% (n = 330,000);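 active means mean ATP rescue above about 67%, or every replicate alone reaching that limit, limit read from the data, passing the limit was not always enough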;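 further: myotubes were challenged with 10 µM simvastatin during compound exposure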
Hits are given with their value; 0 = inactive; - = no result shown. Sampled rows, rich in hits. Any-hit rate of the full collection: about 2.1%.

SMILES	DENV2 CPE	Xi reactivation	Cneo AK release	C2C12 statin
C=CCN1[C@@H]2CN(C(=O)NC(C)C)C[C@H]1C2c1ccccc1 (stereo partly drawn)	-	0	-	-
O=C([C@H]1N[C@H]2c3cccc(=O)n3C[C@H]2[C@@H]1CO)N1CCCCC1	-	0	-	-
COc1ccc2c(c1)C13CCN4CC5=CCOC6CC(=O)N2C1C6C5CC43 (stereo not drawn)	71	-	0	0
CC(=O)N1C[C@@H]2C(c3ccc(Br)cc3)[C@H](C1)N2CC1CC1 (stereo partly drawn)	-	0	-	-
CN(C)CC#Cc1ccc([C@@H]2[C@H]3CN(C(=O)Cc4ccccn4)CCCCN3[C@H]2CO)cc1	30	0	0	-
COC(=O)[C@H]1[C@H](CO)[C@H]2Cn3c(ccc(C4=CCCC4)c3=O)[C@@H]1N2C(=O)C1CCCCC1	-	0	-	0
O=C1CC2OCC=C3CN4CCC56c7cc([N+](=O)[O-])ccc7N1C5C2C3CC46 (stereo not drawn)	0	0	0	0
CC[C@H](C)[C@@H]1NC(=O)CNC(=O)c2csc(n2)[C@H](C(C)(C)O)OC(=O)C(C)(C)[C@H](CCCC(C)(Cl)Cl)OC(=O)c2csc1n2	0	0	279	0
CN1CCN(Cc2cn3cccnc3n2)CC1	0	0	-	-
O=C(Cc1ccccn1)N1CCCCN2[C@H](C1)[C@H](c1ccc(-c3ccccc3)cc1)[C@@H]2CO	43	0	0	-
COc1cc2c(cc1OC)[C@@]13CCN4CC5=CCO[C@H]6CC(=O)N2[C@H]1[C@H]6[C@H]5C[C@H]43	0	-	0	0
O=C1/C(=C\c2ccccc2)C2OCC=C3CN4CCC56c7ccccc7N1C5C2C3CC46 (stereo not drawn)	0	0	0	137
CC(C)n1nnnc1CN1CCN(C)CC1	-	-	0	99
O=C(Cc1ccccn1)N1CCCCN2[C@@H](CO)[C@@H](c3ccc(Br)cc3)[C@@H]2C1	33	0	0	0
